Measurements reported in paper PMC5939375 (Biochemistry, 2016).
Entries after “also recorded” stand apart in the source; their conditions may differ.

Columns and labels:
reduced WT FDTS [1] = biological target: T1, reduced WT FDTS (Thermotoga maritima, UniProt Q9WYT0); details: cited from earlier work
T1 sequence (Q9WYT0 1-220): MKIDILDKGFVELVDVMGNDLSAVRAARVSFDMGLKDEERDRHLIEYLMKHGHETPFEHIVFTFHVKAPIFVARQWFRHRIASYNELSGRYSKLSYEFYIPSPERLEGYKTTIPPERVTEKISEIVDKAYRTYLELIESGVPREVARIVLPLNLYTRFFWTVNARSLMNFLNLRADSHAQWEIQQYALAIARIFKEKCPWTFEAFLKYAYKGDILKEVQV

WT FDTS [2] = biological target: T2, WT FDTS (Thermotoga maritima, UniProt Q9WYT0); assay: Spectrophotometric titration of oxidized WT FDTS with ligand; format: binding
reduced WT FDTS [3] = biological target: T1, reduced WT FDTS; assay: Reactivity of dUMP analogs with reduced FDTS in the presence of CH2THF; format: biochemical; details: anaerobic, 0.1 M Tris-HCl pH 8 at 25 °C; 200 μM CH2THF; 10 mM dU or 200 μM dUMS; over four hours
Method in brief: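 Recombinant T. maritima WT enzyme, purified, converted to apo-protein with concentrated NaCl, and reconstituted with exogenous FAD after desalting. Run in anaerobic cuvettes in 0.1 M Tris-HCl, pH 8, 25 °C. To reduced enzyme, CH2THF (200 μM final) was added first, then test compound (final concentration as listed). Flavin spectra were followed by scanning spectrophotometry. The mixture was afterwards analysed by HPLC for 2′-deoxythymidine-5′-monosulfate.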

WT FDTS [4] = biological target: T2, WT FDTS
R90A FDTS [5] = biological target: T3, R90A FDTS (Thermotoga maritima, UniProt Q9WYT0, R90A); assay: Spectrophotometric titration of R90A FDTS with ligand; format: binding
[6] = cited from earlier work
R174A FDTS [7] = biological target: T4, R174A FDTS (Thermotoga maritima, UniProt Q9WYT0, R174A); assay: Spectrophotometric titration of R174A FDTS with ligand; format: binding
R90A FDTS [8] = biological target: T3, R90A FDTS; details: R90A variant; oxidative half-reaction with dUMP and CH2THF; cited from earlier work
R174A FDTS [9] = biological target: T4, R174A FDTS; details: R174A variant; oxidative half-reaction with dUMP and CH2THF; cited from earlier work

T3 sequence (Q9WYT0 whole entry R90A): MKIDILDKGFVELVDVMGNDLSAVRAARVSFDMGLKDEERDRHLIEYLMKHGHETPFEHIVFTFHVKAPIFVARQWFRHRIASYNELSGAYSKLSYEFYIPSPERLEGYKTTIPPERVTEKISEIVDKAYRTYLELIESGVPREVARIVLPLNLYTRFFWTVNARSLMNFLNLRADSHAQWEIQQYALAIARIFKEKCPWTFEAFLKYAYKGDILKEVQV
T4 sequence (Q9WYT0 whole entry R174A): as the sequence (Q9WYT0 whole entry R90A) above, with A90R, R174A counted along it

In the case of `O=c1[nH]c(=O)n([C@H]2C[C@H](O)[C@@H](COP(=O)(O)O)O2)cc1F` [5F-dUMP, 5-fluoro-2′-deoxyuridine-5′-monophosphate], the “oxidation of reduced FDTS in the presence of CH2THF” value (reduced WT FDTS [1]) is listed as “cannot oxidize reduced FDTS”.

In the case of `O=c1ccn([C@H]2C[C@H](O)[C@@H](CO)O2)c(=O)[nH]1` [dU, 2′-Deoxyuridine], the “loss of binding energy” value (WT FDTS [2]; dU binding to WT FDTS vs dUMP) is reported as ~ 5.2 kcal/mol and the “oxidation of reduced FDTS flavin in the presence of CH2THF” value (reduced WT FDTS [3]) is reported as “failed to oxidize reduced WT FDTS; also recorded: neither dU nor dUMS cause oxidation of the reduced flavin; also recorded: No oxidation of the flavin occurred”.

For `O=c1ccn([C@H]2C[C@H](O)[C@@H](COP(=O)(O)O)O2)c(=O)[nH]1` [dUMP, 2′-deoxyuridine-5′-monophosphate], the “pKa of N3 of dUMP bound to FDTS” value (WT FDTS [4]; bound to WT FDTS, by the interaction of R174) was “below 8”, the “stabilization of the N3 anion of bound dUMP by R174” value (WT FDTS [4]; fully ionized at pH 8) was “at least 2.8 kcal mol^−1” and the Kd (R90A FDTS [5]) was 14 ± 2 µM. For the same compound, the “loss of binding energy” value (R90A FDTS [5]; dUMP binding to R90A FDTS vs WT) was ~ 4.0 kcal/mol, the Kd (WT FDTS [2]; Kd, WT FDTS, 0.1 M Tris-HCl, pH 8 at 25 °C, estimate from fitting to Eq. 1) was about 0.03 µM and the “pKa for N3 of dUMP” value ([6]; aqueous solution) was 9.3. The “pKa of anionic phosphate oxygen of dUMP” value ([6]; phosphate oxygen, reference not given) was “about 7”, the Kd (R174A FDTS [7]) was 109 ± 6 µM and the “loss of binding energy” value (R174A FDTS [7]; dUMP binding to R174A FDTS vs WT) was ~ 5.4 kcal/mol. For the same compound, the “rate constant for flavin oxidation, fold smaller than wild-type FDTS” value (R90A FDTS [8]) was 8 fold and the “rate constant for flavin oxidation, fold smaller than wild-type FDTS” value (R174A FDTS [9]) was 3000 fold.

With `O=c1ccn([C@H]2C[C@H](O)[C@@H](COS(=O)(=O)O)O2)c(=O)[nH]1` [dUMS, 2′-deoxyuridine-5′-monosulfate] the “oxidation of reduced FDTS flavin in the presence of CH2THF” value (reduced WT FDTS [3]) was “unable to oxidize reduced FDTS; also recorded: failed to oxidize reduced FDTS; also recorded: neither dU nor dUMS cause oxidation of the reduced flavin; also recorded: No oxidation of the flavin occurred”.
